# KCNK3 inh – human KCNK3 channel inhibitors, primary screen, CHO cells, FluxOR thallium flux, B-score; Potassium channel subfamily K member 3 (Homo sapiens), O14649; FluxOR fluorescence; hits give low values; B-score at 10 µM; 340,000 tested, 0.84% active; AID 602410, 2012;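 active = B-score under library mean minus 4 SD, starting fluorescence ratio at most library mean plus 5 SD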;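 note: more negative B-score means stronger inhibition of thallium flux through KCNK3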
# KCNQ1 inh – inhibitors of human KCNQ1 channel, primary screen, cell-based, thallium flux, high-throughput; Potassium voltage-gated channel subfamily KQT member 1 (Homo sapiens), P51787; 310,000 tested, 1.3% active; B-score at 10 µM; CHO-K1 KCNQ1, FluxOR thallium flux fluorescence; hits give high values; AID 2642, 2010;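 active = compounds whose thallium flux B-score, printed positive for inhibition, exceeds three library SD while starting fluorescence stays within three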;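 note: channel opened by potassium depolarization with thallium stimulus after 20 min compound exposure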
# hERG protect – hERG rescue from dofetilide block, primary screen, cell-based, CHO-hERG, FluxOR thallium flux, dofetilide IC70 | dofetilide IC70 present | activation (rescue from dofetilide block), less the hit threshold, % at 10 µM | Voltage-gated inwardly rectifying potassium channel KCNH2 (Homo sapiens), Q12809 | 310,000 tested, 0.51% active;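 active = activation above the mean of controls blocked by dofetilide plus 5 SD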;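 note: thallium influx through hERG after potassium depolarization seen as dye fluorescence rise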
# KCNK9 inh – KCNK9 potassium channel inhibitors, primary screen, HEK293 cells, thallium flux; Potassium channel subfamily K member 9 (Homo sapiens), Q9NPC2; FluxOR thallium flux fluorescence; hits give low values; B-score at 10 µM; 310,000 tested, 1.2% active;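 active = ratio B-score over 3 SD below the library mean, with starting fluorescence within 5 SD of its mean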;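 note: negative B-score means less thallium flux so channel inhibition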
# Target sequence (Q9NPC2 whole entry, looked up): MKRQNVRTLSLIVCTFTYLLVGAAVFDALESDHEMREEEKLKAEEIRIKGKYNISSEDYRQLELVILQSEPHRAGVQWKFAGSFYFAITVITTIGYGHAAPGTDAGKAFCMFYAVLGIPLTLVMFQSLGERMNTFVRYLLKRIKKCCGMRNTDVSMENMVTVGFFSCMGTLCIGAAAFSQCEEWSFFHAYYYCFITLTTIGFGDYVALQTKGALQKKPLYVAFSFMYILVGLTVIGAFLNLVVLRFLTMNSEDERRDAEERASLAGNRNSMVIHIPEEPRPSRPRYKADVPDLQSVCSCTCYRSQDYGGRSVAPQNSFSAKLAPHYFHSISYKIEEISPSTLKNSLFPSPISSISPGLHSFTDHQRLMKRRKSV
# KCNQ1 act – potentiators or activators of KCNQ1 channel, primary screen, cell-based, thallium flux, high-throughput | B-score at 10 µM | 310,000 tested, 0.35% active | Potassium voltage-gated channel subfamily KQT member 1 (Homo sapiens), P51787 | AID 2648, 2010 | CHO-K1 KCNQ1, thallium flux FluxOR fluorescence; hits give high values;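 active = fluorescence ratio B-score, a plate-corrected score, at least three library SD, with initial intensity B-score within 5 SD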
#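 Test system: CHO-K1 cells stably expressing KCNQ1 / Medium: assay buffer / Also added: depolarizing K+/Tl+ stimulus, K2SO4 and Tl2SO4 each 12.5 mM in 5x stock / Incubation: 90 min dye loading and 20 min compound exposure, both at room temperature / Signal: thallium influx via FluxOR fluorescence, kinetic imaging / Evaluation: B score of baseline-normalized fluorescence ratio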
# Kir21 block – inhibitors of mouse Kir2.1 inward-rectifier potassium channel; HEK293-Kir2.1, FluxOR thallium flux fluorescence; hits give low values; B-score at 10 µM; 310,000 tested, 0.85% active;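 active = fluorescence ratio B-score at or below minus 3 SD of library scores, with starting-brightness B-score within 2 SD, cut at about -4.2 in these data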;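 note: channel flux triggered by added potassium and thallium sulfate stimulus; B-score of peak minus minimum fluorescence over baseline after thallium stimulus; more negative B-score means stronger Kir2.1 block with less thallium influx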
# Hits are given with their value; . = inactive; / = not tested or not shown. Most compounds without a hit are left out; they make up all but 3.7% or so of the library.
SMILES,KCNK3 inh,KCNQ1 inh,hERG protect,KCNK9 inh,KCNQ1 act,Kir21 block
O=[N+]([O-])c1ccc(F)cc1OCc1cccc(S(=O)(=O)N2CCOCC2)c1,.,.,.,.,.,.
COC(=O)C1=C(C)N(Cc2ccccc2)C(=NCC2CC2)N[C@H]1c1ccccc1,.,/,/,/,/,/
COc1ccc(S(=O)(=O)N2CCCc3ccccc32)cc1OC,.,.,.,.,.,-5.29
CCOc1ccccc1OCCCC(=O)N1CCN(S(=O)(=O)c2ccc(C)cc2C)CC1,.,/,/,/,/,/
CC(C)(C)OC(=O)CC1(C#N)c2ccccc2C(Br)=CN1C(=O)c1ccccc1 (stereo not given),.,.,.,-7.4,.,.
O=C(N/N=C/c1ccccn1)c1cc(-c2ccc(Br)cc2)nc2ccccc12,.,.,.,.,14,.
O=C(NC1CC1)c1ccc2c(c1)C1C3CCC(C3)C1C(c1ccccc1)N2 (stereo not given),.,.,5.2,.,.,.
COc1ccc(C(C[N+](=O)[O-])c2c(C)[nH]n(-c3ccccc3)c2=O)cc1 (stereo not given),.,7,.,.,.,-8.7
CCOC(=O)c1sc(NN=C(C(=O)OC)C(=O)OC)c(C(=O)OCC)c1C,.,.,9.0,.,8,.
CC(Sc1nnc(-c2ccncc2)n1C)C(=O)Nc1ccc(N2CCOCC2)cc1 (stereo not given),.,/,/,/,/,/
Cc1cc(Nc2ccccc2)nn1C(=O)c1ccc(Cl)cc1,.,.,.,-7.7,.,.
CCCCN1C(=S)NC[C@@H]1c1ccccc1,.,.,.,.,.,.
Cc1ccc(-n2cc(CN3CCN(c4ccccn4)CC3)c(-c3ccc(F)cc3)n2)cc1,.,6,.,.,.,.
O=C(NCc1cccc(Cl)c1)c1cccc(S(=O)(=O)N2CCCC2)c1,.,/,/,/,/,/
CCc1ccc(C(=O)OCC(=O)N(CCOC)c2c(N)n(Cc3ccccc3)c(=O)[nH]c2=O)cc1,.,.,.,.,.,.
COc1cccc(C(=O)NNC(=O)C(=O)Nc2ccc(C)c(Cl)c2)c1,.,.,31,.,35,.
O=C(CN1CCCc2ccccc21)NCCc1ccc(F)cc1,.,.,.,.,.,-6.5
Cc1ccccc1C(=O)NNC(=O)C(=O)Nc1cccc(Cl)c1C,.,.,12.9,.,47,.
CCOC(=O)C(C(C)C)C(N)Cc1ccc(F)cc1 (stereo not given),.,.,.,.,.,.
Cc1cccc(-c2nnc(NC(=O)c3ccc(Cl)cc3)o2)c1,.,.,.,.,9,.
COc1ccc(/C=N\NC(=O)c2ccc(=O)[nH]n2)cc1O,.,.,.,.,.,.
CC1=CC(C)(C)N2C(=O)C3(C(C#N)=C(N)Oc4cc(O)ccc43)c3cccc1c32 (stereo not given),.,6,.,.,.,.
COc1cccc(C(c2nnnn2Cc2ccco2)N2CCN(c3cccc(C)c3C)CC2)c1OC (stereo not given),.,6,.,-6.8,.,.
COc1ccc(NC(=O)c2ccc(-c3nn(C)c(=O)c4ccccc34)cc2)cc1,.,.,.,.,.,.
CCOC(=O)c1cc2c(=O)n3ccccc3nc2n(CCCOC)c1=NC(=O)c1ccncc1,.,.,.,.,15,.
SMILES,KCNK3 inh,KCNQ1 inh,hERG protect,KCNK9 inh,KCNQ1 act,Kir21 block
CC(C)S(=O)(=O)C1=NSC2=NC(=O)/C(=C\c3ccc(-c4ccccc4)o3)C(=N)N21,.,8,.,.,.,.
O=C(O)CCC(=O)Nc1cccc(-c2csc(-c3ccccc3)n2)c1,.,.,.,.,.,.
COc1ccc(NC(=O)N2CCCc3cc(C)ccc32)c(OC)c1,.,.,.,.,.,.
COc1ccc(NC(=O)Nc2cccc(C(F)(F)F)c2)cn1,.,.,.,.,.,.
CCOC(=O)c1c(C)n(-c2ccccc2)c2ccc(O)c(CN(C)C)c12,.,.,.,.,.,-4.7
CCCN(CCC)C1=CC(=[N+]2CCCC2)CC(C)(C)C1,.,6,.,.,.,.
Cc1cc(=O)oc(C)c1C(=O)Nc1ccc(N(C)C)cc1,.,.,.,.,.,.
O=C(C=Cc1ccccc1O)c1ccccc1O,.,/,/,/,/,/
O=C1OCCC1Sc1nc2ccccc2c(=O)n1Cc1ccc(F)cc1 (stereo not given),.,.,9.9,.,11,.
O=C(Nc1ccccc1O)C(c1ccccc1)c1ccccc1,.,6,.,.,.,.
CCCCCN(C(=O)CCC(=O)OCC(=O)N(C)Cc1ccc(C)cc1)c1c(N)n(CCCC)c(=O)[nH]c1=O,.,.,.,.,.,.
Cc1ccc(C(=O)Nc2ccccc2C(=O)O)cc1S(=O)(=O)NCc1ccccc1,.,.,.,.,.,.
COc1ccc(C2=CC(=O)C[C@H](c3ccc(Cl)cc3)C2)cn1,.,/,/,/,/,/
Cn1c(=O)[nH]c(=O)c2c1nc(N1CCCCC1)n2CC(O)COc1ccccc1 (stereo not given),.,.,.,.,.,.
CN1/C(=C\C=[N+](C)c2ccccc2)C(C)(C)c2ccccc21,.,8,.,.,.,.
O=C(NC(=S)N(CCCCO)C1CCCCC1)c1sc2ccccc2c1Cl,.,.,18,.,31,.
Cc1ccc(SCc2ccc(C(=O)Nc3ccccc3C(=O)NC(C)C)cc2)cc1,.,.,.,.,.,.
CC(CCN1CCN=C1Nc1ccccc1)c1ccccc1 (stereo not given),.,.,.,.,.,.
Cc1cccc(NC(=O)CN2C(=O)S/C(=C\c3ccc(-c4cccc(C(=O)O)c4C)o3)C2=O)c1,.,.,21.4,.,.,.
COc1ccc(N=C2O/C(=C/c3sc(=S)n(CC4CCCO4)c3O)N=C2C#N)cc1 (stereo not given),.,10,.,.,.,.
O=C(O)c1ccc(CN2CCCCC2)o1,.,.,5.1,.,.,.
Cc1ccc(C2C3=C(NCCN=C3c3ccccc3)C(=O)N2c2ccccc2)cc1 (stereo not given),.,.,.,.,.,-8.8
COc1ccccc1CNC(=S)Nc1ccc(F)cc1,.,.,.,.,.,-4.67
COc1cc(C)c(C)cc1S(=O)(=O)N1CCN(Cc2ccccc2)CC1,.,.,.,.,.,.
Cc1cc2nc(N)sc2cc1[N+](=O)[O-],.,.,5.0,.,.,.
SMILES,KCNK3 inh,KCNQ1 inh,hERG protect,KCNK9 inh,KCNQ1 act,Kir21 block
CCN(CC(=O)Nc1c(F)cccc1F)C(=O)CCNC(=O)c1ccco1,.,/,/,/,/,/
Cc1cccc(NC(=O)CCS(=O)(=O)c2cccc3nsnc23)c1C,.,.,.,.,.,.
COc1ccc(CCNC(=O)CSc2nn(-c3ccccc3)c(=S)s2)cc1OC,.,.,.,.,.,-6.6
CCCN(CCC)c1nc2ccccc2nc1C(C#N)C(=O)OC(C)COC (stereo not given),/,8,.,.,.,.
COc1ccc(S(=O)(=O)N2CCOCC2)cc1NC(=O)c1sccc1C,.,/,/,/,/,/
O=C(COC(=O)C1CCN(S(=O)(=O)c2cccs2)CC1)c1cc2ccccc2o1,.,.,.,-7.8,.,.
C=CCSC1=N/C(=C\c2cc(OCC)c(OC(C)=O)c([N+](=O)[O-])c2)C(=O)S1,.,9,.,.,.,.
